This note sets out measurements from ChEMBL document CHEMBL3745660, “Hit-to-lead optimization of phenylsulfonyl hydrazides for a potent suppressor of PGE2 production: Synthesis, biological activity, and molecular docking study” (Bioorg Med Chem Lett, 2016).

The subject of data set [1] is RAW264.7. Briefly: Cytotoxicity against mouse RAW264.7 cells assessed as cell viability at 1 to 10 uM after 24 hrs in presence of LPS by MTT assay. In kind it is cell-based. The following applies: raw264.7, 24 h. The method in brief: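 RAW 264.7 macrophages treated with compounds at 1 or 10 µM in the presence of LPS for 24 h; viability read by MTT assay. Experiments run at least twice.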

Data set [2] concerns RAW264.7. Put plainly: Suppression of PGE2 production in LPS-induced mouse RAW264.7 cells after 24 hrs by enzyme immunoassay. The following applies: RAW264.7, 24 h. In kind it is functional, cell-based. The method in brief:
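RAW 264.7 cells stimulated with LPS and treated with compound for 24 h, first screened at 1 or 10 µM. Compounds giving >50% suppression went on to IC50 determination. PGE2 in medium measured by EIA. NS398 at 3 µM served as positive control. Runs done at least twice.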

The target in a further data set is T1, Prostaglandin E synthase (Homo sapiens, UniProt O14684).
T1 sequence (O14684 whole entry): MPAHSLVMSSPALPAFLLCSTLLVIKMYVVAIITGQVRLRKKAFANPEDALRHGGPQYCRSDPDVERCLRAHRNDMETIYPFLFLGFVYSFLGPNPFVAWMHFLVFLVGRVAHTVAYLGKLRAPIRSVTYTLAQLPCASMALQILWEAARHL
Briefly: Inhibition of PGES-1 in human A549 cell microsomes using PGH2 as substrate assessed as suppression of interleukin-1beta-stimulated PGE2 production incubated for 15 mins post interleukin-1beta challenge for 72 hrs by RP-HPLC analysis. The essentials: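 Enzyme source was A549 microsomes after 72 h IL-1β (2 ng/mL) stimulation, in 0.1 M potassium phosphate pH 7.4 with 2.5 mM GSH. Compounds preincubated 15 min at 4 °C over a concentration range, then 20 µM PGH2 added for 1 min at 4 °C. Reaction stopped, PGE2 recovered by solid-phase extraction and measured by RP-HPLC against 11β-PGE2.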

Data set [3] addresses T2, Prostaglandin E synthase (Homo sapiens) (UniProt O14684).
T2 sequence (whole entry): T1 sequence (O14684 whole entry)
Put plainly: Inhibition of PGES-1 in human A549 cell microsomes using PGH2 as substrate assessed as remaining enzyme activity of interleukin-1beta-stimulated PGE2 production at 10 uM incubated for 15 mins post interleukin-1beta challenge for 72 hrs by RP-HPLC analysis. The method in brief: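 Microsomes from A549 cells stimulated with 2 ng/mL IL-1β for 72 h (pellet after 10,000 × g then 174,000 × g spins), diluted in 0.1 M potassium phosphate pH 7.4 with 2.5 mM glutathione. Compound at 10 µM preincubated 15 min at 4 °C, then 20 µM PGH2 added for 1 min at 4 °C. Stopped with FeCl2/citric acid containing 11β-PGE2 internal standard. PGE2 isolated by solid-phase extraction and quantified by RP-HPLC. Activity given as % of uninhibited control, mean ± S.E.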

Data set [4] deals with T2, Prostaglandin E synthase (Homo sapiens). Briefly: Potency index, ratio of IC50 for MK-886 to IC50 for test compound for inhibition of PGES-1 in human A549 cell microsomes. Format: cell-based.
The subject of data set [5] is RAW264.7. Put plainly: Potency index, ratio of IC50 for NS398 to IC50 for test compound for suppression of PGE2 production in LPS-induced mouse RAW264.7 cells. In kind it is functional.
In data set [6] the test system is RAW264.7. Put plainly: Suppression of NO production in LPS-induced mouse RAW264.7 cells by Griess assay. Format: functional, cell-based. The method in brief:
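LPS (10 ng/mL)-stimulated RAW 264.7 cells co-incubated with compound at 0.1–10 nM. Nitrite in supernatant read with Griess reagent. Means ± SD of three samples; ANOVA with Dunnett's test.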

SMILES strings stand for the structures.

As to `Cc1ccc(OC(=O)N(Nc2ccccc2)S(=O)(=O)c2ccccc2)cc1`, the Cytotoxic concentration with RAW264.7 [1] was more than 10 µM. The compound further came in with an IC50 in the data set with RAW264.7 [2] of 1.02 µM.
For `Cc1ccc(S(=O)(=O)N(Nc2ccccc2)C(=O)Oc2ccc(OCc3ccccc3)cc2)cc1`, the Cytotoxic concentration entry in the data set with RAW264.7 [1] was “>= 10 uM”. The IC50 with RAW264.7 [2] is 0.0326 µM; at Prostaglandin E synthase, more than 10 µM. Also, in data set [3], the Activity is 81.2%.
In the case of `COc1ccc(S(=O)(=O)N(Nc2ccccc2)C(=O)Oc2ccc(Oc3ccccc3)cc2)cc1`, in the data set on RAW264.7 [1], the Cytotoxic concentration is more than 10 µM. The IC50 in the data set with RAW264.7 [2] was determined as 0.0171 µM; on Prostaglandin E synthase, 6.6 µM. Also, the Activity in data set [3] is 37.1%.
`COc1ccc(OC(=O)N(Nc2ccccc2)S(=O)(=O)c2ccccc2)cc1`: the Cytotoxic concentration in the data set with RAW264.7 [1] was more than 10 µM. In the data set with RAW264.7 [2], this compound displayed an IC50 of 0.584 µM.
Take `COc1ccc(S(=O)(=O)N(Nc2ccccc2)C(=O)Oc2ccc3c(c2)CCC3)cc1`: the Cytotoxic concentration with RAW264.7 [1] is more than 10 µM. In addition, the Ratio IC50 in data set [4] was found to be 30; with RAW264.7 [5], 1.5. Moreover, the IC50 with RAW264.7 [2] was 0.0045 µM; at Prostaglandin E synthase, 0.07 µM; with RAW264.7 [6] it was 0.0069 µM. For the same compound, in data set [3], the Activity was 18.5%.
For `Cc1cc(C)c(S(=O)(=O)N(Nc2ccccc2)C(=O)Oc2ccc(Oc3ccccc3)cc2)c(C)c1`, the Cytotoxic concentration with RAW264.7 [1] is more than 1 µM. In the data set on RAW264.7 [2], half-maximal inhibition (IC50) required 0.177 µM.
For `O=C(Oc1ccc(Oc2ccccc2)cc1)N(Nc1ccccc1)S(=O)(=O)c1ccc(-c2ccccc2)cc1`, in the data set with RAW264.7 [1], the Cytotoxic concentration is more than 1 µM. This compound also had an IC50 in the data set on RAW264.7 [2] of 0.161 µM.
Consider `CC(C)c1ccc2c(c1)c(SC(C)(C)C)c(CC(C)(C)C(=O)O)n2Cc1ccc(Cl)cc1`, for which the Activity in data set [3] came to 16.3%.
On to `CCOc1ccc(OC(=O)N(Nc2ccccc2)S(=O)(=O)c2ccc(OC)cc2)cc1`, for which the Cytotoxic concentration in the data set with RAW264.7 [1] was more than 10 µM. For the same compound, the IC50 is 0.0205 µM in the data set with RAW264.7 [2] and more than 10 µM on Prostaglandin E synthase. The Activity in data set [3] was 62.5%.
Consider `COc1ccc(S(=O)(=O)N(Nc2ccccc2)C(=O)Oc2ccccc2OC)cc1`, for which, in the data set with RAW264.7 [1], the Cytotoxic concentration is more than 10 µM. This compound also had an IC50 in the data set on RAW264.7 [2] of 0.165 µM.
As to `COc1ccc(S(=O)(=O)N(Nc2ccccc2)C(=O)Oc2ccc(OCc3ccccc3)cc2)cc1`, in the data set with RAW264.7 [1], the Cytotoxic concentration entry is “>= 10 uM”. The IC50 in the data set on RAW264.7 [2] is 0.05 µM; on Prostaglandin E synthase, more than 10 µM. In data set [3], the Activity worked out at 62.6%.
Take `O=C(Oc1ccc(OCc2ccccc2)cc1)N(Nc1ccccc1)S(=O)(=O)c1ccc(-c2ccccc2)cc1`: the Cytotoxic concentration in the data set on RAW264.7 [1] is more than 1 µM. The compound also displayed an IC50 with RAW264.7 [2] of 0.093 µM.
As for `CCc1ccc(OC(=O)N(Nc2ccccc2)S(=O)(=O)c2ccc(OC)cc2)cc1`, the Cytotoxic concentration with RAW264.7 [1] is more than 10 µM. In addition, the IC50 in the data set on RAW264.7 [2] was 0.0285 µM; at Prostaglandin E synthase it was more than 10 µM. The Activity in data set [3] was 63.6%.
Turning to `CCCc1ccc(S(=O)(=O)N(Nc2ccccc2)C(=O)Oc2ccc(Oc3ccccc3)cc2)cc1`, in the data set with RAW264.7 [1], the Cytotoxic concentration is more than 1 µM. Further, 0.134 µM corresponded to half-maximal inhibition in the data set with RAW264.7 [2] (IC50).
For the compound `COc1ccc(S(=O)(=O)N(Nc2ccccc2)C(=O)Oc2ccccc2)cc1`, in the data set with RAW264.7 [1], the Cytotoxic concentration was more than 10 µM. The compound further registered an IC50 in the data set with RAW264.7 [2] of 4.43 µM.
In the case of `Cc1cc(C)c(S(=O)(=O)N(Nc2ccccc2)C(=O)Oc2ccc(OCc3ccccc3)cc2)c(C)c1`, the Cytotoxic concentration in the data set with RAW264.7 [1] was more than 1 µM. The same compound came in with an IC50 in the data set on RAW264.7 [2] of 0.0815 µM.
As to `Cc1ccc(S(=O)(=O)N(Nc2ccccc2)C(=O)Oc2ccccc2)cc1`, in the data set with RAW264.7 [1], the Cytotoxic concentration was more than 10 µM. Further, the concentration for half-maximal inhibition (IC50) with RAW264.7 [2] turned out to be 5.72 µM.
Turning to `O=C(Oc1ccccc1)N(Nc1ccccc1)S(=O)(=O)c1ccccc1`, the IC50 at Prostaglandin E synthase is more than 10 µM. Moreover, in data set [3], the Activity turned out to be 63.6%.
As for `Cc1ccc(OC(=O)N(Nc2ccccc2)S(=O)(=O)c2ccc(C)cc2)cc1`, the Cytotoxic concentration in the data set on RAW264.7 [1] is more than 10 µM. For the same compound, the results for the half-inhibitory concentration (IC50) with RAW264.7 [2] and on Prostaglandin E synthase were 1.01 µM and 6.1 µM, respectively. Moreover, in data set [3], the Activity was 41.3%.
In the case of `COc1ccc(OC(=O)N(Nc2ccccc2)S(=O)(=O)c2ccc(OC)cc2)cc1`, in the data set on RAW264.7 [1], the Cytotoxic concentration was more than 10 µM. The compound also registered an IC50 with RAW264.7 [2] of 0.49 µM.
As to `CC(C)(C)c1ccc(S(=O)(=O)N(Nc2ccccc2)C(=O)Oc2ccc(OCc3ccccc3)cc2)cc1`, the Cytotoxic concentration in the data set on RAW264.7 [1] was more than 1 µM. For the same compound, the 50% inhibitory concentration (IC50) in the data set on RAW264.7 [2] is 0.0569 µM; on Prostaglandin E synthase, more than 10 µM. Besides, in data set [3], the Activity came to 79.9%.
As to `COc1ccccc1OC(=O)N(Nc1ccccc1)S(=O)(=O)c1ccc(C)cc1`, the Cytotoxic concentration in the data set with RAW264.7 [1] is more than 10 µM. Further, the IC50 with RAW264.7 [2] was 0.0341 µM; on Prostaglandin E synthase, more than 10 µM. In addition, in data set [3], the Activity worked out at 55.7%.
